According to ChEMBL document CHEMBL1140209, “Synthesis and pharmacological characterization of novel druglike corticotropin-releasing factor 1 antagonists” (J Med Chem, 2008):
pIC50: −log10 of the molar value. The source made the active and inactive calls. No cut-off for these calls is given here.

What was measured:
[1] = molecular target: T1, Corticotropin-releasing factor receptor 1 (Homo sapiens, UniProt P34998); assay: Displacement of [125I]sauvagine from human recombinant CRF1 receptor expressed in CHO cells; type: cell-based
T1 sequence (P34998 whole entry): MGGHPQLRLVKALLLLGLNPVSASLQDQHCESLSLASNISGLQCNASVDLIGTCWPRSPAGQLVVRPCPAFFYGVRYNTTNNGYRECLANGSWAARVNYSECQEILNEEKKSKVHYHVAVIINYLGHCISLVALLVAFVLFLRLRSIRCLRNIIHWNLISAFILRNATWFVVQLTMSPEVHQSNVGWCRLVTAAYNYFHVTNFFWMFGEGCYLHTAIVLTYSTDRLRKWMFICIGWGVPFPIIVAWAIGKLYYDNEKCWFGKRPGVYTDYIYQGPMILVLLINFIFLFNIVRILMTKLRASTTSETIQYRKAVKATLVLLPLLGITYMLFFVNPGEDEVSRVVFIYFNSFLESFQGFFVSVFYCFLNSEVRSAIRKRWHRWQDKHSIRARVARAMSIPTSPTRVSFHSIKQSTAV

[2] = molecular target: T1, Corticotropin-releasing factor receptor 1; assay: Antagonist activity at human CRF1 receptor expressed in CHO cells assessed as effect on sauvagine-induced cAMP production; type: functional, cell-based; conditions: read-out: pA2 (converted)
Method in brief: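 CHO cells transfected with human CRF1 receptor; sauvagine concentration-response curves for cAMP were run with increasing antagonist concentrations and analysed by Schild plot (n = 6). Potency was taken as pA2, the concentration that doubles the sauvagine ED50. Antagonist alone, up to 10 µM, was also tested on cAMP without sauvagine.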

[3] = molecular target: T2, Corticotropin-releasing factor receptor 2 (Homo sapiens) (UniProt Q13324); assay: Antagonist activity at human CRF2 receptor expressed in CHO cells assessed as effect on sauvagine-induced cAMP production; type: functional, cell-based
T2 sequence (whole entry): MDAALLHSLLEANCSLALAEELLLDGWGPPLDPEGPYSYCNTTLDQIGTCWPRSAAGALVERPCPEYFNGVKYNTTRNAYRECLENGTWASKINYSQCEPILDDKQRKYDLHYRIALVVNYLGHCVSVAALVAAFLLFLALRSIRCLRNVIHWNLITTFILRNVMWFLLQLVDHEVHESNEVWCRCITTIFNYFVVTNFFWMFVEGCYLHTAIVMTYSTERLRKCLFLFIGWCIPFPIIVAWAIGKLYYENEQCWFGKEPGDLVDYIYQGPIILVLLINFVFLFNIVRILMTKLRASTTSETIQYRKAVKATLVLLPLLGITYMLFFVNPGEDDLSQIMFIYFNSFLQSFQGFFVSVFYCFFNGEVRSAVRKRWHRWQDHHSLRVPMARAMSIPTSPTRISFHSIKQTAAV
Method in brief: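 CHO cells expressing human CRF2 receptor; cAMP was stimulated with 0.5 nM sauvagine, and the antagonist was tested at concentrations up to 10 µM.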

[4] = Plasma clearance in rat at 1 mg/kg, iv or 10 mg/kg, po; type: ADME, organism-based
[5] = Plasma clearance in marmoset at 1 mg/kg, iv or 10 mg/kg, po; type: ADME, organism-based, Callithrix jacchus
[6] = Volume of distribution at steady state in rat at 1 mg/kg, iv or 10 mg/kg, po; type: ADME, organism-based; conditions: in vivo, read-out: Vdss
[7] = Volume of distribution at steady state in marmoset at 1 mg/kg, iv or 10 mg/kg, po; type: ADME, organism-based, Callithrix jacchus; conditions: in vivo, read-out: Vdss
[8] = Half life in rat at 1 mg/kg, iv or 10 mg/kg, po; type: ADME, organism-based; conditions: in vivo
[9] = Half life in marmoset at 1 mg/kg, iv or 10 mg/kg, po; type: ADME, organism-based, Callithrix jacchus; conditions: in vivo
[10] = Oral bioavailability in rat at 10 mg/kg; type: ADME, organism-based; conditions: in vivo
[11] = Oral bioavailability in marmoset at 10 mg/kg; type: ADME, organism-based, Callithrix jacchus; conditions: in vivo
[12] = Ratio of drug level in brain to plasma in rat at 1 mg/kg, iv after 1 hr; type: ADME, organism-based; set-up: dose 1 mg/kg, route intravenous; conditions: brain and plasma
[13] = Ratio of drug level in brain to plasma in gerbil at 10 mg/kg, po after 1 hr; type: ADME, organism-based; set-up: dose 10 mg/kg, route oral; conditions: gerbillinae, brain and plasma
Meriones unguiculatus [14] = assay: Anxiolytic activity in po dosed Mongolian gerbils forepaw treading model assessed as reduction of time spent in CRF-induced piano playing behavior administered 1 hr before CRF challenge; type: functional, organism-based
Meriones unguiculatus [15] = assay: Anxiolytic activity in Mongolian gerbils forepaw treading model assessed as reduction of time spent in CRF-induced piano playing behavior at 30 mg/kg, po administered 60 mins before CRF challenge; type: functional, organism-based; set-up: dose 30 mg/kg
Meriones unguiculatus [16] = assay: Anxiolytic activity in Mongolian gerbils forepaw treading model assessed as reduction of time spent in CRF-induced piano playing behavior at 30 mg/kg, po administered 180 mins before CRF challenge; type: functional, organism-based; set-up: dose 30 mg/kg
Meriones unguiculatus [17] = assay: Anxiolytic activity in Mongolian gerbils forepaw treading model assessed as reduction of time spent in CRF-induced piano playing behavior at 30 mg/kg, po administered 360 mins before CRF challenge; type: functional, organism-based; set-up: dose 30 mg/kg
Rattus norvegicus = assay: Anxiolytic activity in ip dosed ultrasonic vocalization rat model assessed as reduction of vocalization duration administered 30 mins before ultrasonic vocalizations; type: functional, organism-based
Callithrix jacchus [18] = assay: Anxiolytic activity in po dosed marmoset assessed as reduction of number of postures by marmoset human threat test; type: functional, organism-based
Callithrix jacchus [19] = assay: Toxic sedative effect in po dosed marmoset assessed as effect on number of physiological jumps; type: toxicity, organism-based; conditions: in vivo

| Compound | pIC50 [1] | further results |
| --- | --- | --- |
| Cc1cc(-n2ccc(N3CCNC3=O)n2)c2c(n1)N(c1ccc(OC(F)(F)F)cc1C)CC2 | 7.17 |  |
| COc1ccc(N2CCc3c(-n4ccc(N5CCCNC5=O)n4)cc(C)nc32)c(C)c1 | 6.84 |  |
| COc1ccc(N2CCc3c(-n4ccc(N5CCNC5=O)n4)cc(C)nc32)c(C)c1 [EMICERFONT] | 7.18 | Kb [2]: 72.4 nM; Activity [3]: inactive; clearance [4]: 19 mL/min/kg; clearance [5]: 16 mL/min/kg; Vd [6]: 2.4 L/kg; Vd [7]: 4.7 L/kg; half-life [8]: 1.6 h; half-life [9]: 3.7 h; bioavailability [10]: 66%; bioavailability [11]: 65%; Kp at 1 h [12]: 3.7; Kp at 1 h [13]: 4.7; Activity (Meriones unguiculatus [14]): Dose-dependent effect; Activity (Meriones unguiculatus [15]): Active; Activity (Meriones unguiculatus [16]): Active; Activity (Meriones unguiculatus [17]): Active; Activity (Rattus norvegicus): Dose-dependent effect; Activity (Callithrix jacchus [18]): Dose-dependent effect; Activity (Callithrix jacchus [19]): Non-toxic |
| COc1ccc(N2CCc3c(-n4ccc(N5CCCS5(=O)=O)n4)cc(C)nc32)c(C)c1 | 5.49 |  |
| COc1ccc(N2CCc3c(-n4ccc(N5CCOC5=O)n4)cc(C)nc32)c(C)c1 | 5.71 |  |
| COc1cc(-n2cccn2)ccc1N1CCc2c(-n3ccc(-n4cc[nH]c4=O)n3)cc(C)nc21 | 6.44 |  |
| Cc1cc(-n2ccc(N3CCNC3=O)n2)c2c(n1)N(c1ccc(OC(C)C)cc1C)CC2 | 5.91 |  |
| Cc1cc(-n2ccc(-n3cc[nH]c3=O)n2)c2c(n1)N(c1ccc(C(F)(F)F)cc1C(F)(F)F)CC2 | 7.05 |  |
| COc1ccc(N2CCc3c(-n4ccc(N5CCNC5=O)n4)cc(C)nc32)c(C(F)F)c1 | 7.25 |  |
| Cc1cc(-n2ccc(N3CCNC3=O)n2)c2c(n1)N(c1ccc(-n3cccn3)cc1C)CC2 | 6.43 |  |
| Cc1cc(-n2ccc(N3CCNC3=O)n2)c2c(n1)N(c1ccc(C#N)cc1C(F)(F)F)CC2 | 7.49 |  |
| COc1ccc(N2CCc3c(-n4ccc(N5CCCC5=O)n4)cc(C)nc32)c(C)c1 | 6.91 |  |

Further molecules by rising pIC50 [1], results first:

| pIC50 [1] | Compound | further results |
| --- | --- | --- |
| 6.10 | COc1ccc(N2CCc3c(-n4ccc(N5CCN(C)C5=O)n4)cc(C)nc32)c(C)c1 |  |
| 6.50 | CCOc1ccc(N2CCc3c(-n4ccc(N5CCNC5=O)n4)cc(C)nc32)c(C)c1 |  |
| 6.51 | COc1ccc(N2CCc3c(-n4ccc(N5CCNS5(=O)=O)n4)cc(C)nc32)c(C)c1 |  |
| 6.80 | Cc1cc(-n2ccc(N3CCNC3=O)n2)c2c(n1)N(c1ccc(Cl)cc1Cl)CC2 |  |
| 6.92 | Cc1cc(-n2ccc(N3CCNC3=O)n2)c2c(n1)N(c1ccc(C#N)cc1OC(F)(F)F)CC2 |  |
| 6.92 | COc1ccc(N2CCc3c(-n4ccc(-n5cc[nH]c5=O)n4)cc(C)nc32)c(C)c1 |  |
| 7.17 | Cc1cc(-n2ccc(N3CCNC3=O)n2)c2c(n1)N(c1ccc(C#N)cc1C)CC2 |  |
| 7.30 | CCc1cc(C#N)ccc1N1CCc2c(-n3ccc(N4CCNC4=O)n3)cc(C)nc21 |  |
